From ChEMBL document CHEMBL1773023, “Potent and selective phosphopeptide mimetic prodrugs targeted to the Src homology 2 (SH2) domain of signal transducer and activator of transcription 3” (J Med Chem, 2011)
Active and inactive are the calls of the source. No cut-off for these calls is given here.

Legend:
[1] = target: Signal transducer and activator of transcription 3 (Homo sapiens, UniProt P40763); test: Inhibition of SH2 domain of Stat3 constitutive phosphorylation at Tyr705 in human MDA-MB-468 cells at 25 uM after 2 hrs by Western blotting; assay type: cell-based
Chain of Signal transducer and activator of transcription 3 (P40763 whole entry, the tested form may be a part): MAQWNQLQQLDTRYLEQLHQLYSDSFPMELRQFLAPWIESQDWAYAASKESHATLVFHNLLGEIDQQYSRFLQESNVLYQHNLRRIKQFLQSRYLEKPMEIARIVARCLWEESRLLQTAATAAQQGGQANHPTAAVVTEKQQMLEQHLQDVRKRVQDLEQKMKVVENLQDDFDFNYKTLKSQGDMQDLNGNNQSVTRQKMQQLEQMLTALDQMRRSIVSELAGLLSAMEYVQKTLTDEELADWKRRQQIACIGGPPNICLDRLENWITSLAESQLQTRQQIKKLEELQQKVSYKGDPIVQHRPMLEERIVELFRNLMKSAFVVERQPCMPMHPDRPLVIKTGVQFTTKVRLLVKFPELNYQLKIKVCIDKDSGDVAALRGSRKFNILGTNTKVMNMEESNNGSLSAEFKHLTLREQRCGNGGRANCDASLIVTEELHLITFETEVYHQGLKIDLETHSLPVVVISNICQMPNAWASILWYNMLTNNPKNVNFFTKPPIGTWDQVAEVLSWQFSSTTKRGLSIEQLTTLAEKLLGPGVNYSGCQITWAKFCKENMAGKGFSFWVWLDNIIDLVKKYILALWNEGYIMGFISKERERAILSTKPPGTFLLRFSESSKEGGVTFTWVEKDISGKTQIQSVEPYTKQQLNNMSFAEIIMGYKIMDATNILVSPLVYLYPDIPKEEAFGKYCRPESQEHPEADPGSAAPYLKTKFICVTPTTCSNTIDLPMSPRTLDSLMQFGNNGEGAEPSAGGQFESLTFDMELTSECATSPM
How it was run: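 MDA-MB-468 cells (4×10^5/well, DMEM 10% FCS, overnight) given prodrug from freshly made 10 mM DMSO stock for 2 h. Lysates in Hepes pH 7.4 Triton buffer with phosphatase/protease inhibitors; 12 μg protein on 8% SDS-PAGE, PVDF, probed for pStat3 Y705 by ECL, then stripped and reprobed for total Stat3.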

[2] = tested on: MDA-MB-468; test: Cytotoxicity against human MDA-MB-468 cells after 72 hrs by MTT assay; assay type: functional, cell-based; details: MDA-MB-468, 72 h
How it was run: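 MDA-MB-468 cells in DMEM/10% FBS, 1500 cells/well in triplicate; medium changed next day. Prodrug stock 10 mM in ethanol, diluted into wells (ethanol <1% final); single dose or daily re-addition at 24 and 48 h in same medium. MTT read-out at 72 h; assays run three times.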

CCCC[C@H](NC(=O)/C=C(\C)c1ccc(C(F)(F)P(=O)(OCOC(=O)C(C)(C)C)OCOC(=O)C(C)(C)C)cc1)C(=O)N1C[C@@H]2C[C@@H]2[C@@H]1C(=O)N[C@H](C)CCC(N)=O
inhibition [1]: Active
IC50 [2]: 30 µM
